Assays:
Format in all cases: functional, cell-based
Bel-7402 = assay: Cytotoxicity against human Bel7402 cells by MTT assay
How it was run: (§1)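 Tumour cells cultured in RPMI-1640 with 10% (v/v) fetal calf serum plus penicillin and streptomycin, at 37 °C, humidified 5% CO2. Compounds from DMSO stocks; final DMSO in medium 2% (v/v) or lower. Assay in 96-well microtitre cultures with MTT staining. IC50 taken as concentration causing 50% growth inhibition relative to untreated cells.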

HeLa = assay: Cytotoxicity against human HeLa cells by MTT assay; how it was run: as §1
MCF7 = assay: Cytotoxicity against human MCF7 cells by MTT assay; how it was run: as §1
BGC-823 = assay: Cytotoxicity against human BGC823 cells by MTT assay; how it was run: as §1
HepG2 = assay: Cytotoxicity against human HepG2 cells by MTT assay; how it was run: as §1

Structure (SMILES) | IC50 (Bel-7402) [µM] | IC50 (HeLa) [µM] | IC50 (MCF7) [µM] | IC50 (BGC-823) [µM] | IC50 (HepG2; read-out: IC50) [µM] | IC50 (HepG2; read-out: pIC50 (converted)) [µM]
CCn1c2cc(OCc3c(F)c(F)c(F)c(F)c3F)ccc2c2cc[n+](Cc3ccccc3)c(C)c21 | 4 | 0.93 | 5.7 | 4.6 | 1.6 | 1.58
CCCCOc1ccc2c3cc[n+](Cc4ccccc4)c(C)c3n(CC(C)C)c2c1 | 5.3 | 2.6 | 5.3 | 6.8 | 1.8 | 1.82
Cc1c2c(cc[n+]1Cc1ccccc1)c1ccc(OCc3ccccc3)cc1n2CC(C)C | 5 | 12.4 | 3.9 | 5.2 | 1.9 | 1.91
Cc1nccc2c3ccc(OCc4ccccc4)cc3n(CCCc3ccccc3)c12 | 29.4 | 72.6 | 63.3 | 19.5 | 15.7 | 15.8
Cc1nccc2c3ccc(OCc4c(F)c(F)c(F)c(F)c4F)cc3n(CCCc3ccccc3)c12 | 18.6 | 73.5 | 38.7 | 7.88 | 147 | 148
Cc1nccc2c3ccc(O)cc3n(CCCc3ccccc3)c12 | 35.1 | 45.3 | 34.5 | 29.9 | 28.3 | 28.2
CCCCn1c2cc(O)ccc2c2ccnc(C)c21 | 69.5 | 89.8 | 46.9 | 90.2 | 81.5 | 81.3
CCOC(=O)c1cc2c([nH]c3ccccc32)c(-c2cc(OC)c(OC)c(OC)c2)n1 | > 200 | > 200 | 123 | > 200 | 167 | 166
CCCCn1c2ccccc2c2cc(C(=O)NCCCCCCN)ncc21 | 58.5 | 53 | 42.8 | 110 | 95.8 | 95.5
CCCCn1c2ccccc2c2cc(C(=O)NCCO)nc(C)c21 | 90.6 | 80.4 | 97.3 | 45 | 140 | 141
CCCCn1c2ccccc2c2cc(C(=O)NCCN)nc(C)c21 | 56 | 13.3 | 7.5 | 17.3 | 21.9 | 21.9
O=C(NCCO)c1cc2c3ccccc3n(Cc3ccccc3)c2cn1 | > 200 | > 200 | > 200 | > 200 | > 200 | –
NCCCCCCNC(=O)c1cc2c3ccccc3n(Cc3ccccc3)c2cn1 | 56.8 | 24.2 | 54.1 | 34.8 | 58.7 | 58.9
CCCCn1c2ccccc2c2cc(C(=O)OCC)nc(-c3cc(OC)c(OC)c(OC)c3)c21 | > 200 | > 200 | > 200 | – | > 200 | –
CCCCn1c2ccccc2c2cc(C(=O)O)nc(-c3cc(OC)c(OC)c(OC)c3)c21 | 187 | 166 | 115 | 36.2 | 208 | 209
CCCCOc1ccc2c3ccnc(C)c3n(CCCC)c2c1 | 69.9 | 17.4 | 17.3 | 15.8 | 15.5 | 15.5
O=Cc1cc2c3ccccc3n(Cc3ccc(F)cc3)c2cn1 | > 200 | > 200 | > 200 | > 200 | > 200 | –
CCCCCCCCOc1ccc2c3cc[n+](Cc4ccccc4)c(C)c3n(CCCc3ccccc3)c2c1 | 2 | 2.2 | 5.3 | 3.9 | 3.9 | 3.89
CCOc1ccc2c3cc[n+](Cc4ccccc4)c(C)c3n(CC)c2c1 | 12.6 | 2.2 | 8.1 | 9.2 | 14.3 | 14.5
CCCCCCCCOc1ccc2c3ccnc(C)c3n(CCCc3ccccc3)c2c1 | 21.8 | 69.6 | 45.9 | 17.4 | 105 | 105
NCCNC(=O)c1cc2c3ccccc3n(Cc3ccccc3)c2cn1 | 51.7 | 42.8 | 51.6 | 11.9 | 104 | 105
CCOC(=O)c1cc2c([nH]c3ccccc32)c(C)[n+]1Cc1ccccc1 | 56.2 | 101 | 44.9 | 55.3 | 53 | 52.5
Cc1nccc2c3ccc(O)cc3n(CC(C)C)c12 | 114 | 68.3 | 96.9 | 140 | 116 | 115
Cc1nc(C(=O)NCCN)cc2c3ccccc3n(Cc3ccccc3)c12 | 53.6 | 11 | 4.7 | 20.3 | 34.8 | 34.7

— ChEMBL document CHEMBL1165904, “Design, synthesis and 3D-QSAR of beta-carboline derivatives as potent antitumor agents” (Eur J Med Chem, 2010)
